What all share (type): functional
Experiment [1] has as its target T1, Peroxisome proliferator-activated receptor gamma (Homo sapiens, UniProt P37231).
T1 sequence (P37231 whole entry): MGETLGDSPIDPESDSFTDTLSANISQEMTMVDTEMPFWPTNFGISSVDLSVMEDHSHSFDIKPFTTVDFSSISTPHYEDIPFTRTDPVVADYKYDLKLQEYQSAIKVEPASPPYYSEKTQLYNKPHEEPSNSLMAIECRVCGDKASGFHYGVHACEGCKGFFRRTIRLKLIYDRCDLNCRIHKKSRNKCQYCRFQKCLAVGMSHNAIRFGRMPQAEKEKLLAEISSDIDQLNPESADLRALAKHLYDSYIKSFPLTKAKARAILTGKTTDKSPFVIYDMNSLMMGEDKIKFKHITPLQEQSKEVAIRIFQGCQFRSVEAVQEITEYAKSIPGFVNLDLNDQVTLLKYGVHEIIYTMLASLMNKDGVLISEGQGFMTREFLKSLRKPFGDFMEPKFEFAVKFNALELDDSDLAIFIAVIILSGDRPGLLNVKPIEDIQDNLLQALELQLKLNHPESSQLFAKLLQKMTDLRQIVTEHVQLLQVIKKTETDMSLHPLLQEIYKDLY
Briefly: Agonist activity at human PPARgamma by Gal4 transactivation assay. The method in brief:
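Human PPARγ Gal4-hybrid luciferase reporter transactivation assay. EC50 was calculated from concentration-response data, with maximum activation taken at the highest tested concentration.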

Experiment [2] has as its target T2, Peroxisome proliferator-activated receptor gamma (Homo sapiens) (UniProt P37231).
T2 sequence (whole entry): T1 sequence (P37231 whole entry)
Briefly: (§1) Agonist activity at human PPARgamma at 10 uM by Gal4 transactivation assay relative to pioglitazone. In outline: (§2)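 Cell-based Gal4-hybrid transactivation assay with a luciferase reporter for human PPARγ. Compounds were tested at 10 µM. Activation is expressed relative to 1 µM pioglitazone, which was set as 100% activation. Values are the mean and standard deviation of at least three independent experiments.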

Experiment [3] addresses T3, Peroxisome proliferator-activated receptor alpha (Homo sapiens) (UniProt Q07869).
T3 sequence (whole entry): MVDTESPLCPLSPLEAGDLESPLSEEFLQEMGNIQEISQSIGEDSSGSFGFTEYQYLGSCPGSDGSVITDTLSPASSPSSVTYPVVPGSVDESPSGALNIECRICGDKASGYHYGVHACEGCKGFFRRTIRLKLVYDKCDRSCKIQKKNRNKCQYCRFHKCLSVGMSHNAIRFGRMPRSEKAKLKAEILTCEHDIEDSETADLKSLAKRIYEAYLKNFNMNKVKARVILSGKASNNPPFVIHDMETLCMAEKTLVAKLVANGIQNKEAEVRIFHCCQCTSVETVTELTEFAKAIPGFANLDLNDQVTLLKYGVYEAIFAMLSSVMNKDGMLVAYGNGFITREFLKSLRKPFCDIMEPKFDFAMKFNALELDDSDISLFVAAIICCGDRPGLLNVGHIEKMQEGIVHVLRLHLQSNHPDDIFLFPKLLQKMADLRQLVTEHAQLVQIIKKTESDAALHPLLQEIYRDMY
Briefly: Agonist activity at human PPARalpha at 10 uM by Gal4 transactivation assay relative to pioglitazone.

In experiment [4] the target is T4, Peroxisome proliferator-activated receptor delta (Homo sapiens) (UniProt Q03181).
T4 sequence (whole entry): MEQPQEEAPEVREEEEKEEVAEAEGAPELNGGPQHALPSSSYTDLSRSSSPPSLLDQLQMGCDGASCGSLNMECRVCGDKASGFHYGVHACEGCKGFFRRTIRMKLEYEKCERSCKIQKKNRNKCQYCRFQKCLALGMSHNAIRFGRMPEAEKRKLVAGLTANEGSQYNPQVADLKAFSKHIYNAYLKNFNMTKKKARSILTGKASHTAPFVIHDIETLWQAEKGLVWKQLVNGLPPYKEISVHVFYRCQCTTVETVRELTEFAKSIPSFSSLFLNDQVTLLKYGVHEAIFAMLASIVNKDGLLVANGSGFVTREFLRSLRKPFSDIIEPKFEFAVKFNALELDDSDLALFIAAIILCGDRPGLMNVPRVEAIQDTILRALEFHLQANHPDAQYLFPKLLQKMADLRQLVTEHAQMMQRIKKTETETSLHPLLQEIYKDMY
The experiment in a line: Agonist activity at human PPARdelta at 10 uM by Gal4 transactivation assay relative to pioglitazone.

Experiment [5] concerns the target T1, Peroxisome proliferator-activated receptor gamma. The experiment is described as §1. The method in brief: as §2

Active and inactive are the calls of the source. The rule behind the calls is not given here.

From ChEMBL document CHEMBL1157895, “Truxillic acid derivatives act as peroxisome proliferator-activated receptor gamma activators” (Bioorg Med Chem Lett, 2010) come the findings set out here.

One may read the EC50 as the concentration giving half of the maximal effect. A higher EC50 goes with lower potency in that assay.

Consider `CCCCCCOC(=O)C1C(c2ccccc2)C(C(=O)O)C1c1ccccc1` (stereo not given), for which the EC50 in experiment [1] is 3.6 µM. In addition, the Activity in experiment [2] is 66%. The outcome in experiment [3] and in experiment [4] was inactive.

For the compound `O=C(O)C1C(c2ccccc2)C(C(=O)Oc2ccc(O)cc2)C1c1ccccc1` (stereo not given), the EC50 result in experiment [5] is recorded as “Not Active”. Further, the result in experiment [3] and in experiment [4] was inactive.

Turning to `O=C(O)C1C(c2ccccc2)C(C(=O)O)C1c1ccccc1` (stereo not given), the EC50 result in experiment [5] is “Not Active”. Further, the outcome in experiment [3] and in experiment [4] was inactive.

As to `O=C(O)C1C(c2ccccc2)C(C(=O)OCCO)C1c1ccccc1` (stereo not given), in experiment [5], the half-maximal effective concentration (EC50) entry was “Not Active”. Besides, the outcome in experiment [3] and in experiment [4] was inactive.

Consider `Cc1cccc(OC(=O)C2C(c3ccccc3)C(C(=O)O)C2c2ccccc2)c1` (stereo not given), for which the EC50 in experiment [1] came out at 3.3 µM. Further, the Activity in experiment [2] stood at 123%. In addition, the result in experiment [3] and in experiment [4] was inactive.

As for `CCCCCCCOC(=O)C1C(c2ccccc2)C(C(=O)O)C1c1ccccc1` (stereo not given), the EC50 in experiment [1] amounted to 8.6 µM. This compound gave an Activity in experiment [2] of 153%. The result in experiment [3] and in experiment [4] was inactive.

In turn, `CC(C)CCOC(=O)C1C(c2ccccc2)C(C(=O)O)C1c1ccccc1` (stereo not given) had an EC50 in experiment [1] of 4.8 µM. In experiment [2], this compound displayed an Activity of 71%. Also, the outcome in experiment [3] and in experiment [4] was inactive.

Consider `O=C(O)C1C(c2ccccc2)C(C(=O)N2CCOCC2)C1c1ccccc1` (stereo not given), for which the EC50 entry in experiment [5] is recorded as “Not Active”. For the same compound, the result in experiment [3] and in experiment [4] was inactive.

As for `CCC(C)OC(=O)C1C(c2ccccc2)C(C(=O)O)C1c1ccccc1` (stereo not given), in experiment [1], the EC50 is greater than 10 µM. The same compound registered an Activity in experiment [2] of 23%. Further, the outcome in experiment [3] and in experiment [4] was inactive.

As for `COC(=O)C1C(c2ccccc2)C(C(=O)OCc2ccccc2)C1c1ccccc1` (stereo not given), the EC50 result in experiment [5] was “Not Active”. Also, the outcome in experiment [3] and in experiment [4] was inactive.

Take `Cc1ccccc1OC(=O)C1C(c2ccccc2)C(C(=O)O)C1c1ccccc1` (stereo not given): in experiment [1], a half-maximal response (EC50) required 10 µM. The compound further gave an Activity in experiment [2] of 138%. The outcome in experiment [3] and in experiment [4] was inactive.

Regarding `O=C(O)C1C(c2ccccc2)C(C(=O)OCCCO)C1c1ccccc1` (stereo not given), in experiment [5], the EC50 entry was “Not Active”. Further, the outcome in experiment [3] and in experiment [4] was inactive.

For the compound `O=C(O)C1C(c2ccccc2)C(C(=O)N2CCCCC2)C1c1ccccc1` (stereo not given), the EC50 entry in experiment [5] is “Not Active”. In addition, the result in experiment [3] and in experiment [4] was inactive.

Take `COC(=O)C1C(c2ccccc2)C(C(=O)OC)C1c1ccccc1` (stereo not given): the EC50 entry in experiment [5] is given as “Not Active”. Besides, the outcome in experiment [3] and in experiment [4] was inactive.

As for `CC(C)OC(=O)C1C(c2ccccc2)C(C(=O)O)C1c1ccccc1` (stereo not given), the 50% effective concentration (EC50) result in experiment [5] is “Not Active”. The outcome in experiment [3] and in experiment [4] was inactive.

`CCCCCCCCOC(=O)C1C(c2ccccc2)C(C(=O)O)C1c1ccccc1` (stereo not given) gave an EC50 in experiment [1] of 9.3 µM. For the same compound, the Activity in experiment [2] worked out at 100%. For the same compound, the outcome in experiment [3] and in experiment [4] was inactive.
